According to ChEMBL document CHEMBL1154511, “Synthesis and biological evaluation of amide derivatives of diflunisal as potential anti-inflammatory agents” (2009):

Tests used:
Format in all cases: functional
[1] = tested on: Mus musculus; test: Analgesic activity in Kunming mouse assessed as inhibition of acetic acid-induced writhing response at 40 mg/kg, po
In short: (§1)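 Male and female Kunming mice (20–26 g) given the test substance by the oral route at 40 mg/kg. Percent inhibition was scored in the xylene-induced ear edema model (anti-inflammatory) or the acetic acid-induced writhing model (analgesic).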

[2] = tested on: Mus musculus; test: Antiinflammatory activity in mouse assessed as inhibition of xylene-induced ear edema at 40 mg/kg, po; in short: as §1
[3] = tested on: Mus musculus; test: Antiinflammatory activity in orally dosed mouse assessed as inhibition of xylene-induced ear edema; conditions: po
In short: (§2)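 Male and female Kunming mice (20–26 g) dosed orally. ED50 was determined in the xylene-induced ear edema model (anti-inflammatory) or the acetic acid-induced writhing model (analgesic).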

[4] = tested on: Mus musculus; test: Analgesic activity in orally dosed Kunming mouse assessed as inhibition of acetic acid-induced writhing response; conditions: po; in short: as §2
[5] = tested on: Rattus norvegicus; test: Antiinflammatory activity in rat assessed as inhibition of carrageenan-induced paw edema

Structure (SMILES) | inhibition in vivo at 40 mg/kg [1] [%] | inhibition in vivo at 40 mg/kg [2] [%] | ED50 [3] [mg/kg] | ED50 [4] [mg/kg] | ED50 [5] [mg/kg]
CN1CCN(C(=O)c2cc(-c3ccc(F)cc3F)ccc2OC(=O)c2ccccc2)CC1 | 88.3 | 27.5 |  |  | 
CC(=O)Oc1ccc(-c2ccc(F)cc2F)cc1C(=O)O | 0 | 13.7 |  |  | 
O=C(Oc1ccc(-c2ccc(F)cc2F)cc1C(=O)O)c1ccccc1 | 7.97 | 16.1 |  |  | 
CC(=O)Oc1ccc(-c2ccc(F)cc2F)cc1C(=O)Nc1cc(C)ccc1C | 13.2 | 22 |  |  | 
Cc1ccccc1NC(=O)c1cc(-c2ccc(F)cc2F)ccc1OC(=O)c1ccccc1 | 20.8 | 21.4 |  |  | 
CCN(CC)C(=O)c1cc(-c2ccc(F)cc2F)ccc1OC(=O)c1ccccc1 | 0 | 65.2 | 25.7 |  | 
CC(=O)Oc1ccc(-c2ccc(F)cc2F)cc1C(=O)NN1CCOCC1 | 28.5 | 0 |  |  | 
CNC(=O)c1cc(-c2ccc(F)cc2F)ccc1OC(=O)c1ccccc1 | 47.5 | 68.9 | 24.2 | 43.8 | 
O=C(Oc1ccc(-c2ccc(F)cc2F)cc1C(=O)Nc1ccccc1)c1ccccc1 | 5.57 | 19.8 |  |  | 
CC(=O)Oc1ccc(-c2ccc(F)cc2F)cc1C(=O)Nc1ccccc1Cl | 11.7 | 41.4 |  |  | 
CC(=O)Oc1ccc(-c2ccc(F)cc2F)cc1C(=O)Nc1ccc(Cl)cc1 | 29.9 | 0 |  |  | 
CC(=O)Oc1ccc(-c2ccc(F)cc2F)cc1C(=O)Nc1ccccc1C | 12.3 | 19.6 |  |  | 
CC(=O)Oc1ccc(-c2ccc(F)cc2F)cc1C(=O)Nc1ccc(C)cc1 | 31 | 36.4 |  |  | 
CC(=O)Oc1ccc(-c2ccc(F)cc2F)cc1C(=O)NCc1ccccc1 | 16.6 | 34.1 |  |  | 
CCNC(=O)c1cc(-c2ccc(F)cc2F)ccc1OC(C)=O | 23.9 | 5.38 |  |  | 
CC(=O)Oc1ccc(-c2ccc(F)cc2F)cc1C(=O)NC1CCCCC1 | 15.6 | 0 |  |  | 
CC(=O)Oc1ccc(-c2ccc(F)cc2F)cc1C(=O)Nc1ccccc1 | 8.9 | 23.2 |  |  | 
CC(=O)Oc1ccc(-c2ccc(F)cc2F)cc1C(=O)Nc1cccc(C)c1 | 19 | 12.8 |  |  | 
CNC(=O)c1cc(-c2ccc(F)cc2F)ccc1OC(C)=O | 29.9 | 48.8 |  |  | 
O=C(O)c1cc(-c2ccc(F)cc2F)ccc1O [DIFLUNISAL] | 8.33 | 39.9 |  |  | 59.6
